The target in data set [1] is T1, C3a anaphylatoxin chemotactic receptor (Homo sapiens, UniProt Q16581).
T1 sequence (Q16581 whole entry): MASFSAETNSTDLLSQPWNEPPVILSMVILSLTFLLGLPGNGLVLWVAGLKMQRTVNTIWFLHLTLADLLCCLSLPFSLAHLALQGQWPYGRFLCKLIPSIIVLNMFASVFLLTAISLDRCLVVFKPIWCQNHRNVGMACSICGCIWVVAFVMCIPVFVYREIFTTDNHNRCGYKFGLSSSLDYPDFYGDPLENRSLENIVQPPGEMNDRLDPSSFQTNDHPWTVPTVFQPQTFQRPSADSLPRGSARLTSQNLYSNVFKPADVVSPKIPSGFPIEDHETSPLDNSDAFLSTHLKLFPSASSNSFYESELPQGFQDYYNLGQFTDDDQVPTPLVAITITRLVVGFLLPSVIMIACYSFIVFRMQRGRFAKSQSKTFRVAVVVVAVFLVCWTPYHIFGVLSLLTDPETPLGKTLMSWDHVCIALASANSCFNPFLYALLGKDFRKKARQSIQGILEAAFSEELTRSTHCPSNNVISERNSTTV
Kind of data set: Antagonist activity at C3a receptor in human MDM cells assessed as inhibition of C3a-induced intracellular calcium release preincubated for 30 mins followed by C3a addition and measured at 1 sec interval for => 200 secs by Fluo-3 AM dye-based FLIPR assay. Format: functional, cell-based. As to conditions: read-out: IC50. The gist of the method: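 Macrophages were derived from CD14⁺ monocytes (M-CSF, 7 days) and dye-loaded with 4 μM Fluo-3 AM for 1 h at 37 °C in HBSS/probenecid/HEPES, pH 7.4. Antagonist was preincubated for 30 min at 37 °C before addition of synthetic full-length human C3a (100 nM). FLIPR fluorescence was read at ex 495/em 520 nm. Percent response was plotted against log concentration; n ≥ 3.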
(In general: A change in cytosolic calcium serves as a functional read-out for many receptors and channels.)

For data set [2], the target named is T2, C3a anaphylatoxin chemotactic receptor (Homo sapiens) (UniProt Q16581).
T2 sequence (whole entry): T1 sequence (Q16581 whole entry)
Put plainly: Potency index, ratio of SB290157 IC50 to test compound IC50 for antagonist activity at C3a receptor in human MDM cells. In kind it is cell-based.

A short description of data set [3]: Stability of the compound in rat liver microsomes at 1 uM preincubated for 5 mins followed by NADPH addition and measured after 1 hr by LC-MS/MS analysis. In kind it is ADME, Microsome. The gist of the method: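 Compound at 1 μM in 100 mM phosphate buffer, pH 7.4 (0.1% DMSO), was incubated with rat liver microsomes […] at 37 °C before further NADPH was added. Aliquots taken at 0, 5, 15, 30 and 60 min were quenched in MeCN/H₂O (9:1), centrifuged and analysed by LC-MS/MS. Microsomal activity was confirmed in parallel with SLIGRL-NH₂; n = 3.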
A general note: Liver microsomes are a subcellular fraction often used to study metabolism.

A short description of data set [4]: AUC (0 to 8 hrs) in Wistar rat at 10 mg/kg, po by LC-MS/MS analysis. Also on record: dose 10 mg/kg, time < 8 hr, route oral. Format: ADME, organism-based. The conditions noted are these: in vivo. The gist of the method: (§1)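 Male Wistar rats with jugular vein catheter, fasted overnight; dosed p.o. by gavage in olive oil or i.v. via catheter in 50% DMSO. Blood drawn from conscious unrestrained rats 5 min before dosing, then 5, 15, 30 min and 1–8 h after. Volume replaced with heparinized saline. Rats fed after 4 h sample. n = 3 per route.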

A short description of data set [5]: Volume of distribution in Wistar rat at 1 mg/kg, iv by LC-MS/MS analysis. In kind it is ADME, organism-based. The conditions noted are these: in vivo. The gist of the method: as §1
Data set [6] is described as follows: Elimination half-life in Wistar rat at 1 mg/kg, iv by LC-MS/MS analysis. Format: ADME, organism-based. The conditions noted are these: in vivo, read-out: beta t1/2. The gist of the method: as §1
Data set [7] relates to Rattus norvegicus. Kind of data set: Antiinflammatory activity in Wistar rat model of BR103-induced paw edema assessed as reduction in hind paw swelling at 10 mg/kg, po administered via gavage pretreated for 2 hrs followed by BR103 challenge and measured after 30 mins by digital caliper method relative to control. Format: functional. Also on record: scale not given: the % may be the effect or the level left. The method, boiled down: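 Male Wistar rats were given antagonist at 10 mg/kg by oral gavage in olive oil 2 h before intraplantar BR103 (350 μg in 100 μL of 5% DMSO). Sham paws received vehicle; sham and control rats received olive oil only. Paw thickness and width were measured with digital calipers at 0, 0.5, 1 and 2 h after agonist; n = 3 per group.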

For data set [8], the system named is Rattus norvegicus. Kind of data set: Antiinflammatory activity in Wistar rat model of BR103-induced paw edema assessed as reduction in hind paw swelling at 30 mg/kg, po administered via gavage pretreated for 6 to 8 hrs followed by BR103 challenge and measured after 30 mins by digital caliper method relative to control. In kind it is functional. Also noted: scale not given: the % may be the effect or the level left. The method, boiled down: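 For duration of action, antagonist was given at 30 mg/kg by oral gavage in olive oil at 1, 2, 4, 6, 8 or 12 h before intraplantar BR103 (350 μg/paw) in male Wistar rats. Controls received olive oil 2 h before challenge. Paw thickness and width were measured with calipers at 0 and 0.5 h; n = 3 per group.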

The test system of data set [9] is Rattus norvegicus. Put plainly: Antiinflammatory activity in Wistar rat model of BR103-induced paw edema assessed as reduction in hind paw swelling at 10 mg/kg, po administered via gavage pretreated for 4 hrs followed by BR103 challenge and measured after 30 mins by digital caliper method relative to control. Format: functional, organism-based. The method, boiled down:
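Male Wistar rats given 10 mg/kg p.o. in olive oil at 0.5, 1, 2 or 4 h before i.pl. BR103 (350 μg in 100 μL 5% DMSO). Control rats received olive oil. Paw thickness and width measured by digital calipers at 0 and 0.5 h after agonist. n = 3–5 per group, one-way ANOVA.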

Data set [10] deals with Rattus norvegicus. Put plainly: Antiinflammatory activity in Wistar rat model of BR103-induced paw edema assessed as reduction in Il1b gene expression at 10 mg/kg, po administered via gavage pretreated for 2 hrs followed by BR103 challenge and measured after 30 mins by SYBR green dye based RT-PCR analysis. Format: functional, organism-based. The gist of the method:
(§2)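 Rats given 10 mg/kg p.o. in olive oil 2 h before i.pl. BR103 (350 μg/paw). Paws collected 0.5 h after agonist and homogenized in TRIsure for RNA. qPCR run in duplicate, normalized to Hprt, with fold change relative to sham. n = 3–5 male Wistar rats per group.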

Data set [11] relates to Rattus norvegicus. Kind of data set: Antiinflammatory activity in Wistar rat model of BR103-induced paw edema assessed as reduction in Il6 gene expression at 10 mg/kg, po administered via gavage pretreated for 2 hrs followed by BR103 challenge and measured after 30 mins by SYBR green dye based RT-PCR analysis. In kind it is functional, organism-based. The method, boiled down:
as §2

The subject of data set [12] is Rattus norvegicus. Kind of data set: Antiinflammatory activity in Wistar rat model of BR103-induced paw edema assessed as reduction in Ccl2 gene expression at 10 mg/kg, po administered via gavage pretreated for 2 hrs followed by BR103 challenge and measured after 30 mins by SYBR green dye based RT-PCR analysis. Format: functional, organism-based. The gist of the method: as §2

Data set [13] concerns Rattus norvegicus. Put plainly: Antiinflammatory activity in Wistar rat model of BR103-induced paw edema assessed as inhibition of activation/degranulation of mast cells at 10 mg/kg, po administered via gavage pretreated for 2 hrs followed by BR103 challenge and measured after 30 mins by tryptase staining-based microscopic analysis. Format: functional, organism-based. The gist of the method:
(§3)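 Male Wistar rats 7–8 weeks old, given 10 mg/kg p.o. in olive oil 2 h before i.pl. BR103 (350 μg/paw). Sham/control received olive oil. Left paw plantar tissue taken 30 min after agonist and fixed in formalin. Frozen 5 μm sections stained with alcian blue/safranin O, or immunostained for tryptase, histamine or ED1. Positive cells quantified; n = 5 per group, one-way ANOVA.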

In data set [14] the test system is Rattus norvegicus. Kind of data set: Antiinflammatory activity in Wistar rat model of BR103-induced paw edema assessed as reduction in histamine release at 10 mg/kg, po administered via gavage pretreated for 2 hrs followed by BR103 challenge and measured after 30 mins by immunohistochemical analysis. Format: functional, organism-based. The gist of the method:
as §3

Calls of active or inactive are those of the source. The calls are words filed in the database; no cut-off is given here.

Consider `Cc1cc(C(c2ccc(Cl)cc2)c2ccc(Cl)cc2)sc1C(=O)N[C@@H](CCCNC(=N)N)C(=O)O`, for which the IC50 (in general, the concentration at which inhibition is half-maximal) in data set [1] was 10 nM. The Ratio IC50 in data set [2] was determined as 100. Further, the Stability entry in data set [3] is given as “Stable”. The AUC(0-t) (usually exposure summed from dosing to a finite time, without extrapolation to infinity) at 8 h in [4] was found to be 478 ng·h/mL. The Vd (in general, a proportionality between amount in the body and measured concentration, not a real space) in data set [5] was found to be 0.1 L. Besides, the half-life in data set [6] was 3.18 h. For the same molecule, the Activity in [7] came to 65%; in data set [8] it was 85%. The outcome in [9], in data set [10], in [11], in [12], in data set [13] and in [14] was Active.

Source of the values: ChEMBL document CHEMBL4376878, “Potent Thiophene Antagonists of Human Complement C3a Receptor with Anti-Inflammatory Activity” (J Med Chem, 2020).
